# Measured values as given in PubChem BioAssay.
# The source made the active and inactive calls.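 The calls were made as follows, unless noted: active = NADPH fluorescence slope more negative than the mean of all samples by about 3 SD, 99.7% confidence; inactive = the rest.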
# How the values were obtained:
# [1] = inhibitors of TNFa-induced NFkB p65 translocation, primary screen, imaging, HUVEC, MLSMR starter and 10KST1 sets (AID 438;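 active = inhibition above 20% together with a positive visual image hit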;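 also: compound added about 3h40 before a 20 min TNFalpha stimulation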;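 as to inhibition: signal is the nuclear over cytoplasmic p65 intensity ratio per well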); details: HUVEC TNFa-induced p65 nuclear translocation; cell count: measured here: nuclei count (cytotoxicity indicator), at 2.08 µM; inhibition: at 2 µM, stronger effect = higher value, 0% TNFa-plus-vehicle, 100% no-TNFa wells
# [2] = inhibitors of mutant huntingtin aggregation, primary screen, imaging, exon1htt(103Q)mCFP cells, high-content imaging (AID 483;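 active = visual image review flags a hit and inhibition of aggregation exceeds 20%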;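 also: compound exposure lasted 3 days before fixation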;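 as to nuclei count: percent of the per-plate median nuclei count of sample wells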); details: exon1htt(103Q)mCFP cell line, aggregate imaging, at 2 µM; inhibition of aggregation: stronger effect = higher value; nuclei count: measured here: cell count, toxicity
# [3] = inhibitors of E-selectin induction by TNFa, primary screen, imaging, HUVEC, immunofluorescence, MLSMR starter and 10KST1 sets (AID 487;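 active = visually confirmed hit in the image check and inhibition above 20%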;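 as to inhibition: signal is fraction of cell area covered by stained E-selectin grains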;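 as to nuclei count: 100% = median nuclei count of all wells on the same plate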); details: HUVEC TNFalpha-induced E-selectin immunofluorescence imaging, at 2 µM; inhibition: stronger effect = higher value; nuclei count: measured here: cell number, toxicity
# [4] = biological target: Voltage-gated potassium channel subunit beta-2 (Rattus norvegicus) (UniProt P62483); test: KvBeta enzyme negative modulators, primary screen, biochemical, NADPH fluorescence (AID 622;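 active = fluorescence slope higher than the sample average by over 3 SD, cut at about -0.22 in these data, passing the limit was not always enough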;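 also: slope of raw intensity against log time taken from 70 to 1610 s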); details: recombinant KvBeta, 4-cyanobenzaldehyde reduction, at 10 µM, stronger effect = higher value
# Chain of Voltage-gated potassium channel subunit beta-2 (Rattus norvegicus) (P62483 whole entry, looked up): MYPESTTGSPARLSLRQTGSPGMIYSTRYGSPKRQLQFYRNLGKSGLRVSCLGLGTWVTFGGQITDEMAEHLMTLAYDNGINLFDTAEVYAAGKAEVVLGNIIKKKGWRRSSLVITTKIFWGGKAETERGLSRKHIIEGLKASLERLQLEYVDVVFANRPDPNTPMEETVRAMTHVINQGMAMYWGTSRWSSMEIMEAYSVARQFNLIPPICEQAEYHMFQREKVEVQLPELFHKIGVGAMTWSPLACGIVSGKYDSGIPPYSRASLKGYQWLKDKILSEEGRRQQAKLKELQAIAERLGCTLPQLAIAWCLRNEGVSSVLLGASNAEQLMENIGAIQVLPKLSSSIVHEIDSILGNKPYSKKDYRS
# [5] = biological target: Voltage-gated potassium channel subunit beta-2 (Rattus norvegicus) (UniProt P62483); test: KvBeta positive modulators, primary screen, biochemical, NADPH fluorescence (AID 623); details: Recombinant KvBeta, NADPH fluorescence decrease slope, 10 min; at 10 µM; stronger effect = lower value;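 also: fluorescence intensity change per second fitted from 20 to 320 s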
# [6] = biological target: Muscarinic acetylcholine receptor M4 (Homo sapiens) (UniProt P08173); test: compounds altering M4/GIRK thallium flux, either direction, primary screen, M4 allosteric agonist project, cell-based, HEK293 M4/GIRK, BTC-AM (AID 625;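 active = fluorescence slope after compound addition differing from the mean of all tested samples at 99.7% confidence, mostly higher but some lower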;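 also: thallium influx through GIRK channels coupled to M4 in HEK293 cells with BTC-AM dye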); details: at 10 µM, actives lie on both sides
# Chain of Muscarinic acetylcholine receptor M4 (Homo sapiens) (P08173 whole entry, looked up): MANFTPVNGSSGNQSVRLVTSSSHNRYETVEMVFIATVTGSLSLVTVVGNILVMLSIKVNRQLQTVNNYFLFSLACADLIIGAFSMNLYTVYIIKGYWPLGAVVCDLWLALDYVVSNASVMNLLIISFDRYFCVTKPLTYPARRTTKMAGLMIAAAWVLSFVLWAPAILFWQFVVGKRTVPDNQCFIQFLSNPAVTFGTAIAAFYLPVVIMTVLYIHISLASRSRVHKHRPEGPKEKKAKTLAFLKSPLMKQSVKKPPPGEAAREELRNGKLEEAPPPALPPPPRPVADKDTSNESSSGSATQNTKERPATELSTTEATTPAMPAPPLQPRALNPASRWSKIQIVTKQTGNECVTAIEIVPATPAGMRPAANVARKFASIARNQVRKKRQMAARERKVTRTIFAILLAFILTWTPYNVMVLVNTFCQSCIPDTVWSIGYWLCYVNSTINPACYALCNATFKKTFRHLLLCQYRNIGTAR
# Method in brief: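 Material: HEK293 cells with M4 receptor and GIRK channels; Times: cells overnight at 37 °C, BTC-AM loading 1 h, reads 2 min total; Technique: kinetic BTC-AM fluorescence sampled at 1 Hz, 10 s pre-addition baseline; Read-out basis: slope over 15–24 s of trace normalized to starting intensity; Controls: carbachol positive, DMSO negative.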
# [7] = inhibitors of Sendai virus-induced IRF3 signaling, primary screen, TLR/RLR signaling modifier project, cell-based, Sendai virus stimulus, luciferase, 10K MLSCN set (AID 602276;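 active = inhibition at or above 50% at 10 µM; inactive = inhibition below 50%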;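 also: firefly luciferase from ISG56 promoter only with Renilla not read in this screen; 0% = Sendai virus plus DMSO and 100% = medium plus DMSO without virus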); details: HEK293 RL24 IRF3 luciferase reporter, at 10 µM, stronger effect = higher value
# [8] = inhibitors of poly I:C-induced TLR3 signaling, primary screen, cell-based, poly I:C stimulus, luciferase, 10K MLSCN set (AID 602277;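 active = inhibition of the reporter signal at or above 50%; inactive = inhibition below 50%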); details: HEK293-TLR3 RL24 IRF3 luciferase reporter, at 10 µM, stronger effect = higher value
compound,measurement,setting,value
COc1cc(S(=O)(=O)N2CCOCC2)ccc1NC(=O)COC(=O)c1ccccn1,cell count,[1],621
same,inhibition,[1],11.9% (inactive)
same,inhibition of aggregation,[2],-7.1% (inactive)
same,nuclei count,[2],126%
same,inhibition,[3],-45.4% (inactive)
same,nuclei count,[3],101%
same,fluorescence slope,[4],-0.542 (inactive)
same,NADPH fluorescence slope,[5],-2.5e-05 (inactive)
same,fluorescence slope,[6],0.00554 (inactive)
same,inhibition,[7],11.7% (inactive)
same,inhibition,[8],20.5% (inactive)
Cc1nc(/N=C\N(C)C)sc1C(=O)Nc1ccccc1,cell count,[1],602
same,inhibition,[1],1.5% (inactive)
same,inhibition of aggregation,[2],-11.8% (inactive)
same,nuclei count,[2],113%
same,inhibition,[3],-27.8% (inactive)
same,nuclei count,[3],97.5%
same,fluorescence slope,[4],-0.306 (inactive)
same,NADPH fluorescence slope,[5],-2e-05 (inactive)
same,fluorescence slope,[6],0.00595 (inactive)
same,inhibition,[7],-2.68% (inactive)
same,inhibition,[8],-18.9% (inactive)
NC1=NC(c2ccc(Br)cc2)n2c(nc3ccccc32)N1 (centres undefined),cell count,[1],779
same,inhibition,[1],4.8% (inactive)
same,inhibition of aggregation,[2],-6.6% (inactive)
same,nuclei count,[2],105%
same,inhibition,[3],-44.9% (inactive)
same,nuclei count,[3],106%
same,fluorescence slope,[4],-0.556 (inactive)
same,NADPH fluorescence slope,[5],-1.5e-06 (inactive)
same,fluorescence slope,[6],0.00498 (inactive)
same,inhibition,[7],17.6% (inactive)
same,inhibition,[8],25% (inactive)
O=C(Nc1ccc(Cl)cc1)N1CCSCC1,cell count,[1],358
same,inhibition,[1],6.3% (inactive)
same,inhibition of aggregation,[2],-8.3% (inactive)
same,nuclei count,[2],104%
same,inhibition,[3],37.4% (inactive)
same,nuclei count,[3],84.1%
same,fluorescence slope,[4],-0.494 (inactive)
same,NADPH fluorescence slope,[5],-3e-05 (inactive)
same,fluorescence slope,[6],0.00504 (inactive)
same,inhibition,[7],-2.29% (inactive)
same,inhibition,[8],-14.3% (inactive)
O=C(O)COc1ccc(Oc2ccccc2)cc1,cell count,[1],357
same,inhibition,[1],0.5% (inactive)
same,inhibition of aggregation,[2],0.7% (inactive)
same,nuclei count,[2],103%
same,inhibition,[3],-8.6% (inactive)
same,nuclei count,[3],112%
same,fluorescence slope,[4],-0.567 (inactive)
same,NADPH fluorescence slope,[5],1.9e-05 (inactive)
same,fluorescence slope,[6],0.00744 (inactive)
same,inhibition,[7],3.08% (inactive)
same,inhibition,[8],9.93% (inactive)
CC(=O)c1c(NCCc2ccccc2)cc(C)oc1=O,cell count,[1],577
same,inhibition,[1],8.2% (inactive)
same,inhibition of aggregation,[2],8.3% (inactive)
same,nuclei count,[2],104%
same,inhibition,[3],-32.4% (inactive)
same,nuclei count,[3],106%
same,fluorescence slope,[4],-0.259 (inactive)
same,NADPH fluorescence slope,[5],-2.2e-05 (inactive)
same,fluorescence slope,[6],0.00739 (inactive)
same,inhibition,[7],-1.27% (inactive)
same,inhibition,[8],11% (inactive)
CCCCN(CC)S(=O)(=O)c1ccc2c(c1)CCCN2C(C)=O,cell count,[1],490
same,inhibition,[1],2.9% (inactive)
same,inhibition of aggregation,[2],17.1% (inactive)
same,nuclei count,[2],111%
same,inhibition,[3],-88.5% (inactive)
same,nuclei count,[3],103%
same,fluorescence slope,[4],-0.545 (inactive)
same,NADPH fluorescence slope,[5],-2.8e-05 (inactive)
same,fluorescence slope,[6],0.0053 (inactive)
same,inhibition,[7],0.955% (inactive)
same,inhibition,[8],6.93% (inactive)
CCOC(=O)c1cc(C)n(CCCN2CCOCC2)c1C,cell count,[1],678
same,inhibition,[1],2.6% (inactive)
same,inhibition of aggregation,[2],-5.8% (inactive)
same,nuclei count,[2],114%
same,inhibition,[3],-162% (inactive)
same,nuclei count,[3],109%
same,fluorescence slope,[4],-0.473 (inactive)
same,NADPH fluorescence slope,[5],1.5e-05 (inactive)
same,fluorescence slope,[6],0.00505 (inactive)
same,inhibition,[7],0.506% (inactive)
same,inhibition,[8],19.3% (inactive)
Cc1cc(-c2ccccc2)nc2cc(C(=O)NCCCn3ccnc3)nn12,cell count,[1],908
same,inhibition,[1],6.4% (inactive)
same,inhibition of aggregation,[2],19.7% (inactive)
same,nuclei count,[2],86.1%
same,inhibition,[3],-160% (inactive)
same,nuclei count,[3],112%
same,fluorescence slope,[4],-0.362 (inactive)
same,NADPH fluorescence slope,[5],1.5e-05 (inactive)
same,fluorescence slope,[6],0.007 (inactive)
same,inhibition,[7],16.4% (inactive)
same,inhibition,[8],25.4% (inactive)
COc1ccccc1-c1nc(C#N)c(N2CCN(c3ccccc3)CC2)o1,cell count,[1],730
same,inhibition,[1],-10.2% (inactive)
same,inhibition of aggregation,[2],17% (inactive)
same,nuclei count,[2],119%
same,inhibition,[3],-96.9% (inactive)
same,nuclei count,[3],93.4%
same,fluorescence slope,[4],-0.495 (inactive)
same,NADPH fluorescence slope,[5],1.8e-05 (inactive)
same,fluorescence slope,[6],0.00604 (inactive)
same,inhibition,[7],15.8% (inactive)
same,inhibition,[8],12% (inactive)
COc1ccc2nc(NC(=O)CSc3nnc(-c4ccoc4C)n3C)sc2c1,cell count,[1],392
same,inhibition,[1],9.9% (inactive)
same,inhibition of aggregation,[2],-2.4% (inactive)
same,nuclei count,[2],97.8%
same,inhibition,[3],-28.8% (inactive)
same,nuclei count,[3],104%
same,fluorescence slope,[4],-0.563 (inactive)
same,NADPH fluorescence slope,[5],-2.5e-05 (inactive)
same,fluorescence slope,[6],0.00441 (inactive)
same,inhibition,[7],-11.5% (inactive)
same,inhibition,[8],-48.5% (inactive)
CCOc1ccc2[nH]c(=O)c(CN(CCOC)C(=O)N3CCOCC3)cc2c1,cell count,[1],373
same,inhibition,[1],2.4% (inactive)
same,inhibition of aggregation,[2],-4% (inactive)
same,nuclei count,[2],90.4%
same,inhibition,[3],-3.2% (inactive)
same,nuclei count,[3],99.9%
same,fluorescence slope,[4],-0.395 (inactive)
same,NADPH fluorescence slope,[5],3.3e-05 (inactive)
same,fluorescence slope,[6],0.0064 (inactive)
same,inhibition,[7],3.22% (inactive)
same,inhibition,[8],12.3% (inactive)
C=CCn1c(=O)[nH]c2cc(C(=O)N3CCN(c4ccc(C(C)=O)cc4)CC3)ccc2c1=O,cell count,[1],359
same,inhibition,[1],-1.8% (inactive)
same,inhibition of aggregation,[2],20.3% (inactive)
same,nuclei count,[2],101%
same,inhibition,[3],-161% (inactive)
same,nuclei count,[3],106%
same,fluorescence slope,[4],-0.464 (inactive)
same,NADPH fluorescence slope,[5],1.5e-05 (inactive)
same,fluorescence slope,[6],0.00531 (inactive)
same,inhibition,[7],-1.65% (inactive)
same,inhibition,[8],-9.26% (inactive)
Cc1c(=O)n(OCc2ccccn2)c2ccccc2[n+]1[O-],cell count,[1],208
same,inhibition,[1],-18.3% (inactive)
same,inhibition of aggregation,[2],27.8% (inactive)
same,nuclei count,[2],112%
same,inhibition,[3],14.4% (inactive)
same,nuclei count,[3],89.2%
same,fluorescence slope,[4],-0.412 (inactive)
same,NADPH fluorescence slope,[5],-1.8e-05 (inactive)
same,fluorescence slope,[6],0.00625 (inactive)
same,inhibition,[7],11.7% (inactive)
same,inhibition,[8],16.8% (inactive)
